From ChEMBL document CHEMBL1122950, “Structure-activity relationships of C-terminal tri- and tetrapeptide fragments that inhibit gastrin activity” (J Med Chem, 1985)
Activity calls are given as the source filed them. No cut-off for these calls is given here. Where a SMILES comes first, the peptide text is derived from it.

Organism: Rattus norvegicus
Test: Inhibition of gastrin stimulated acid secretion in the in situ perfused rat stomach; Inactive
Assay type: functional, organism-based
How it was run: (§1)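 In situ perfused stomach (Ghosh and Schild method) in urethane-anesthetized rats, with urethane given ip, or im and ip for some analogues. Acid secretion was stimulated by gastrin and test peptides were given in vivo. Antagonism is expressed as ED50 in μM/kg.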
For `CC(C)C[C@H](NC(=O)[C@H](Cc1c[nH]c2ccccc12)NC(=O)OC(C)(C)C)C(=O)N[C@@H](CC(=O)OCc1ccccc1)C(N)=O` (HELM PEPTIDE1{[CC(C)(C)OC(=O)[*:2]].W.L.D.[am]}|CHEM1{[c1ccc(CO[*:1])cc1]}$PEPTIDE1,CHEM1,4:R3-1:R1$$$V2.0), the ED50 was “inactive”. With `CSCC[C@H](NC(=O)[C@H](Cc1c[nH]c2ccccc12)NC(=O)OC(C)(C)C)C(=O)N[C@@H](CC(=O)OCc1ccccc1)C(N)=O` (HELM PEPTIDE1{[CC(C)(C)OC(=O)[*:2]].W.M.D.[am]}|CHEM1{[c1ccc(CO[*:1])cc1]}$PEPTIDE1,CHEM1,4:R3-1:R1$$$V2.0) the ED50 was “inactive”.

The compounds below were run against T1, Gastrin/cholecystokinin type B receptor (Rattus norvegicus) (UniProt P30553) (assay: Inhibition of gastrin stimulated acid secretion in in situ perfused rat stomach).
T1 sequence (whole entry): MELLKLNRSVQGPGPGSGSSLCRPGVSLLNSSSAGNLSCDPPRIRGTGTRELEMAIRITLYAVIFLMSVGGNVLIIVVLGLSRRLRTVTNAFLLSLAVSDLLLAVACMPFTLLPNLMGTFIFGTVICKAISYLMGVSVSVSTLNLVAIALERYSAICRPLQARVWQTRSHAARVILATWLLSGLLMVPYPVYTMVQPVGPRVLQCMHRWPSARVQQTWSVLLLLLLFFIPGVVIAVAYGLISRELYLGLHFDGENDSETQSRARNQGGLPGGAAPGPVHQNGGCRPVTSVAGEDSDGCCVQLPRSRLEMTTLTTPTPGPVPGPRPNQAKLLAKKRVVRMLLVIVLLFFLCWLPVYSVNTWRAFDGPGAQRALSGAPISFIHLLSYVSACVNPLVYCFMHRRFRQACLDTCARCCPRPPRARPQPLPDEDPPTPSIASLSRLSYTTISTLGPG
Assay type: functional, tissue-based
How it was run: as §1
For `CC(C)CC(NC(=O)[C@H](Cc1c[nH]c2ccccc12)NC(=O)OC(C)(C)C)C(=O)N[C@@H](CC(=O)O)C(N)=O` (stereo not given in full), the ED50 was 15 µmol/kg. In the case of `CC(C)C[C@H](NC(=O)[C@H](Cc1c[nH]c2ccccc12)NC(=O)OC(C)(C)C)C(=O)N[C@H](CC(=O)O)C(N)=O`, the ED50 is reported as 17 µmol/kg. Work on `CCCN(CCC)C(=O)C(CCC(=O)O)NC(=O)c1ccccc1` (stereo not given) yielded an ED50 of 350 µmol/kg. `O=C(N[C@@H](Cc1c[nH]c2ccccc12)C(=O)O)c1ccc(Cl)cc1` was tested, and the ED50 was 170 µmol/kg. `CSCC[C@H](NC(=O)[C@H](Cc1c[nH]c2ccccc12)NC(=O)CNC(=O)OC(C)(C)C)C(=O)N[C@@H](CC(=O)O)C(N)=O` (HELM PEPTIDE1{[CC(C)(C)OC(=O)[*:2]].G.W.M.D.[am]}$$$$V2.0) gave an ED50 of 8 µmol/kg. With `C[C@H](NC(=O)[C@H](Cc1c[nH]c2ccccc12)NC(=O)OC(C)(C)C)C(=O)N[C@@H](CC(=O)O)C(N)=O` (HELM PEPTIDE1{[CC(C)(C)OC(=O)[*:2]].W.A.D.[am]}$$$$V2.0) the ED50 was 30 µmol/kg. Work on `CC(C)(C)OC(=O)N[C@@H](Cc1c[nH]c2ccccc12)C(=O)N[C@@H](Cc1ccccc1)C(=O)N[C@@H](CC(=O)O)C(N)=O` (HELM PEPTIDE1{[CC(C)(C)OC(=O)[*:2]].W.F.D.[am]}$$$$V2.0) yielded an ED50 of 26.5 µmol/kg. With `CC(C)(C)OC(=O)N[C@@H](Cc1c[nH]c2ccccc12)C(=O)NCC(=O)N[C@@H](CC(=O)O)C(N)=O` (HELM PEPTIDE1{[CC(C)(C)OC(=O)[*:2]].W.G.D.[am]}$$$$V2.0) the ED50 was 60 µmol/kg. Work on `CC[C@H](C)[C@H](NC(=O)[C@H](Cc1c[nH]c2ccccc12)NC(=O)OC(C)(C)C)C(=O)N[C@@H](CC(=O)O)C(N)=O` (HELM PEPTIDE1{[CC(C)(C)OC(=O)[*:2]].W.I.D.[am]}$$$$V2.0) yielded an ED50 of 25 µmol/kg. Compound `CC(C)C[C@H](NC(=O)[C@H](Cc1c[nH]c2ccccc12)NC(=O)OC(C)(C)C)C(=O)N[C@@H](C)C(N)=O` (HELM PEPTIDE1{[CC(C)(C)OC(=O)[*:2]].W.L.A.[am]}$$$$V2.0) has an ED50 of 150 µmol/kg. For `CC(C)C[C@H](NC(=O)[C@H](Cc1c[nH]c2ccccc12)NC(=O)OC(C)(C)C)C(=O)N[C@@H](CC(=O)O)C(=O)N(C)C` (HELM PEPTIDE1{[CC(C)(C)OC(=O)[*:2]].W.L.D.[CN(C)[*:1]]}$$$$V2.0), the ED50 was 10 µmol/kg. `CC(C)C[C@H](NC(=O)[C@H](Cc1c[nH]c2ccccc12)NC(=O)OC(C)(C)C)C(=O)N[C@@H](CC(=O)O)C(=O)O` (HELM PEPTIDE1{[CC(C)(C)OC(=O)[*:2]].W.L.D}$$$$V2.0) gave an ED50 of 27.3 µmol/kg. `CC(C)C[C@H](NC(=O)[C@H](Cc1c[nH]c2ccccc12)NC(=O)OC(C)(C)C)C(=O)N[C@@H](CCC(=O)O)C(N)=O` (HELM PEPTIDE1{[CC(C)(C)OC(=O)[*:2]].W.L.E.[am]}$$$$V2.0) gave an ED50 of 11 µmol/kg. In the case of `CC(C)C[C@H](NC(=O)[C@H](Cc1c[nH]c2ccccc12)NC(=O)OC(C)(C)C)C(=O)N[C@@H](CC(N)=O)C(=O)O` (HELM PEPTIDE1{[CC(C)(C)OC(=O)[*:2]].W.L.N}$$$$V2.0), the ED50 is reported as 19 µmol/kg. `CSCC[C@H](NC(=O)[C@H](Cc1c[nH]c2ccccc12)NC(=O)OC(C)(C)C)C(=O)N[C@@H](CC(=O)O)C(N)=O` (HELM PEPTIDE1{[CC(C)(C)OC(=O)[*:2]].W.M.D.[am]}$$$$V2.0) showed an ED50 of 14 µmol/kg. Work on `CC(C)(C)OC(=O)N[C@@H](Cc1c[nH]c2ccccc12)C(=O)N1CCC[C@H]1C(=O)N[C@@H](CC(=O)O)C(N)=O` (HELM PEPTIDE1{[CC(C)(C)OC(=O)[*:2]].W.P.D.[am]}$$$$V2.0) yielded an ED50 of 15 µmol/kg. `CCCC[C@H](NC(=O)[C@H](Cc1c[nH]c2ccccc12)NC(=O)OC(C)(C)C)C(=O)N[C@@H](CC(=O)O)C(N)=O` (HELM PEPTIDE1{[CC(C)(C)OC(=O)[*:2]].W.[Nle].D.[am]}$$$$V2.0) was tested, and the ED50 was 14 µmol/kg. Work on `CC(C)C[C@H](NC(=O)[C@H](Cc1c[nH]c2ccccc12)NC(=O)OCc1ccccc1)C(=O)N[C@@H](CC(=O)O)C(N)=O` (HELM PEPTIDE1{[O=C(OCc1ccccc1)[*:2]].W.L.D.[am]}$$$$V2.0) yielded an ED50 of 38 µmol/kg.
